Results: ChEMBL document CHEMBL1146690, “Design and synthesis of aminopropyl tetrahydroindole-based indolin-2-ones as selective and potent inhibitors of Src and Yes tyrosine kinase” (Bioorg Med Chem Lett, 2004)

What was measured:
[1] = biological target: Proto-oncogene tyrosine-protein kinase Src (Homo sapiens, UniProt P12931); assay: Inhibitory activity against Src protein tyrosine kinase
Summary of the method: (§1)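 Enzymatic kinase inhibition run by previously reported methods. Each IC50 came from at least two separate tests with deviation under 20%, and the mean is reported.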

[2] = biological target: Vascular endothelial growth factor receptor 2 (Homo sapiens, UniProt P35968); assay: Inhibitory activity against Vascular endothelial growth factor receptor 2
[3] = biological target: Fibroblast growth factor receptor 1 (Homo sapiens, UniProt P11362); assay: Inhibitory activity against Fibroblast growth factor receptor 1
[4] = biological target: Tyrosine-protein kinase Lck (Homo sapiens, UniProt P06239); assay: Inhibitory activity against Lck tyrosine kinase
[5] = biological target: Tyrosine-protein kinase Fyn (Homo sapiens, UniProt P06241); assay: Inhibitory activity against Fyn tyrosine kinase
[6] = biological target: Platelet-derived growth factor receptor beta (Homo sapiens, UniProt P09619); assay: Inhibitory activity against PDGFRbeta tyrosine kinase; summary of the method: as §1
Sequence of Platelet-derived growth factor receptor beta (P09619 whole entry): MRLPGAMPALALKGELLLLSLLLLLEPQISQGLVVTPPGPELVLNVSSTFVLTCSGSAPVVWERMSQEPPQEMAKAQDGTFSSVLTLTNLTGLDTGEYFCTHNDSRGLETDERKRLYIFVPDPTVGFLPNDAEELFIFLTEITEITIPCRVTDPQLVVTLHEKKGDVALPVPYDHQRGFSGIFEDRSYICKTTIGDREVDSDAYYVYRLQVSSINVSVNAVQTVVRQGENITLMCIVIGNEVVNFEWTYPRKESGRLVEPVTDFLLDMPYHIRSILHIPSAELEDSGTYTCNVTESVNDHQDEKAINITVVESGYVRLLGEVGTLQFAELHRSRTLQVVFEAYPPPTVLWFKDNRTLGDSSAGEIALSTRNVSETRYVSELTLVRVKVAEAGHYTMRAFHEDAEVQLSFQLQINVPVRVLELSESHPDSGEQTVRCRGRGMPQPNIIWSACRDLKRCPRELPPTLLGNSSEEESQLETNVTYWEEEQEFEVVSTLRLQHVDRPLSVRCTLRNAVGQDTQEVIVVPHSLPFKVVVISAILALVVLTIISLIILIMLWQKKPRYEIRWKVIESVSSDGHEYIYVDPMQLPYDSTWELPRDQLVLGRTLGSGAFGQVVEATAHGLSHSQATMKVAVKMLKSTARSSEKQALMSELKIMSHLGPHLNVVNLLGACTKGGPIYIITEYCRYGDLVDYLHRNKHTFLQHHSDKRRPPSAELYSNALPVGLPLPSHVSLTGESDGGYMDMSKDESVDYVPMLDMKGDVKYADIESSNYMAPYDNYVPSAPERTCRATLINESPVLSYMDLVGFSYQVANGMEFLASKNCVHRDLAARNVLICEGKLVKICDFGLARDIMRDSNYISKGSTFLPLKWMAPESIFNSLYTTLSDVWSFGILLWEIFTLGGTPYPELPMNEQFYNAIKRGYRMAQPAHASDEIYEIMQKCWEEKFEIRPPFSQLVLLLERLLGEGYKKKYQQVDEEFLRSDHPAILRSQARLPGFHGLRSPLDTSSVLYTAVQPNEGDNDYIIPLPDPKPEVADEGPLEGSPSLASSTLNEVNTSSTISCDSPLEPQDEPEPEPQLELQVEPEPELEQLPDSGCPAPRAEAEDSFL

Sequence of Vascular endothelial growth factor receptor 2 (P35968 whole entry): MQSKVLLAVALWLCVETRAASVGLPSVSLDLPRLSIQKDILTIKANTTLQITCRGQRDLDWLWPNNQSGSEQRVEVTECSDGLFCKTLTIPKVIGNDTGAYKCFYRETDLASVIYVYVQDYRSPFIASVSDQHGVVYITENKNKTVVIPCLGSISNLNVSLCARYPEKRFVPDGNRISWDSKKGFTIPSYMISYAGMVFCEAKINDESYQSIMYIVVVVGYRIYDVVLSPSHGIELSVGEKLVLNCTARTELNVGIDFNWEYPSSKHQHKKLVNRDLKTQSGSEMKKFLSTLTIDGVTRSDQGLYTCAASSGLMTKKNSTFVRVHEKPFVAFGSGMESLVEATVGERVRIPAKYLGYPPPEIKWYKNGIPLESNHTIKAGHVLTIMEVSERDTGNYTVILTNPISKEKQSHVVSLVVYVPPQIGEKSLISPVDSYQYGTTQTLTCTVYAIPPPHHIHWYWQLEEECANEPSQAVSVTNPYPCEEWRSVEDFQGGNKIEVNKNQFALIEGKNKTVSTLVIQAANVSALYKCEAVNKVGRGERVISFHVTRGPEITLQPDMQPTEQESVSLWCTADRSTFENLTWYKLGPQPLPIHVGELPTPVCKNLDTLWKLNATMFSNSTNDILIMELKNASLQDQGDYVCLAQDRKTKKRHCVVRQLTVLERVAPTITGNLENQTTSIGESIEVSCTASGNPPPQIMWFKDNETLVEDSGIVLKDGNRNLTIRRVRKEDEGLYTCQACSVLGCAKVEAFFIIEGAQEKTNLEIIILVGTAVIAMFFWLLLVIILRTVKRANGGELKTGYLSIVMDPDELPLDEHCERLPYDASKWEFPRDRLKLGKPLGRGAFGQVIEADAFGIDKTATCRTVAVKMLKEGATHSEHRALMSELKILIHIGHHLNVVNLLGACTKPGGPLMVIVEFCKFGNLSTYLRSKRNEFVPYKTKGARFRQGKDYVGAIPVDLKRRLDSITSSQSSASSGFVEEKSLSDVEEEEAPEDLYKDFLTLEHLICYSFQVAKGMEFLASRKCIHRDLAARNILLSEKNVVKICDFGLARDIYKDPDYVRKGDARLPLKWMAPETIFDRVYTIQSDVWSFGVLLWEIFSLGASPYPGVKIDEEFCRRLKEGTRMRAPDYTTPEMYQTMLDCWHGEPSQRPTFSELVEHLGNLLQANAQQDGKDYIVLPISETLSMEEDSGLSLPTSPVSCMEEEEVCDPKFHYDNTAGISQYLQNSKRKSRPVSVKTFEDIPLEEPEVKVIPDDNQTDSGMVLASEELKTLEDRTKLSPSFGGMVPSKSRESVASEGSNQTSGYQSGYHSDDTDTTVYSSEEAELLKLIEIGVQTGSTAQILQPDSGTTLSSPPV
Sequence of Tyrosine-protein kinase Fyn (P06241 whole entry): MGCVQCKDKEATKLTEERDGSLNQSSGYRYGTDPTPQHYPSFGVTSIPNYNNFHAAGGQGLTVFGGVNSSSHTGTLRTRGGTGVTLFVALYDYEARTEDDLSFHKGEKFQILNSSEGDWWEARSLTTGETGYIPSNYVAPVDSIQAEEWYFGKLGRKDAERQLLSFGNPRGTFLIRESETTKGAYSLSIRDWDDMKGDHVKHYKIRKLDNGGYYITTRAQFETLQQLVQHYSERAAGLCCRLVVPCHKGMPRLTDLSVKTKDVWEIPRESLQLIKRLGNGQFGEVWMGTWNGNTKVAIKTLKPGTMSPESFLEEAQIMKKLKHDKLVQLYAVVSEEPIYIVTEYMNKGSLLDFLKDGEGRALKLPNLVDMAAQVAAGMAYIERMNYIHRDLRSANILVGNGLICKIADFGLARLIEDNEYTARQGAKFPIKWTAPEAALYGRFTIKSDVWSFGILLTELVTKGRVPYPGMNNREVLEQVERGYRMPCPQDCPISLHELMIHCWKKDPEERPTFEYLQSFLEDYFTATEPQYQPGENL
Sequence of Fibroblast growth factor receptor 1 (P11362 whole entry): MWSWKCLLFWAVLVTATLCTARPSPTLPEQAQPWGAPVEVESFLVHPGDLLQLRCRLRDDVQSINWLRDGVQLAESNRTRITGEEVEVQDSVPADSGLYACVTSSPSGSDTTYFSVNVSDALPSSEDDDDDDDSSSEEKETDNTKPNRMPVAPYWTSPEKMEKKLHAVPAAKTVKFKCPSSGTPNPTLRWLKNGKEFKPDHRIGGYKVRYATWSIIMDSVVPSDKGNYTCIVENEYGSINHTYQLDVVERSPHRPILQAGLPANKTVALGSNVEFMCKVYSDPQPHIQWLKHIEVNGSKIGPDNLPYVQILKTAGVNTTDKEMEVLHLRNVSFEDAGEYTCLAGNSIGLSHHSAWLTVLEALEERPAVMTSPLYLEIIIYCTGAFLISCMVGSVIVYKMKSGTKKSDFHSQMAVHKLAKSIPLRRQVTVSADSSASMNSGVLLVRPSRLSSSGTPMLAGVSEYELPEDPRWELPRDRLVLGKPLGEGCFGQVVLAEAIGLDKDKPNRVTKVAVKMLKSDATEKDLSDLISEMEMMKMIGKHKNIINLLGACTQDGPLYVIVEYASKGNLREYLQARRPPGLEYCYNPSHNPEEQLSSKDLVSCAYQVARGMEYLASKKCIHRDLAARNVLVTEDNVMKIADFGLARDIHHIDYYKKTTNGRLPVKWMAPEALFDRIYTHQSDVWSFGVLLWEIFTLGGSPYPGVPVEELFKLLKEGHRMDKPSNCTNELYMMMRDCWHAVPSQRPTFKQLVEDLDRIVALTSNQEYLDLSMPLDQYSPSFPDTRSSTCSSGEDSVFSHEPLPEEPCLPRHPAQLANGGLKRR
Sequence of Proto-oncogene tyrosine-protein kinase Src (P12931 2-536 limits assumed): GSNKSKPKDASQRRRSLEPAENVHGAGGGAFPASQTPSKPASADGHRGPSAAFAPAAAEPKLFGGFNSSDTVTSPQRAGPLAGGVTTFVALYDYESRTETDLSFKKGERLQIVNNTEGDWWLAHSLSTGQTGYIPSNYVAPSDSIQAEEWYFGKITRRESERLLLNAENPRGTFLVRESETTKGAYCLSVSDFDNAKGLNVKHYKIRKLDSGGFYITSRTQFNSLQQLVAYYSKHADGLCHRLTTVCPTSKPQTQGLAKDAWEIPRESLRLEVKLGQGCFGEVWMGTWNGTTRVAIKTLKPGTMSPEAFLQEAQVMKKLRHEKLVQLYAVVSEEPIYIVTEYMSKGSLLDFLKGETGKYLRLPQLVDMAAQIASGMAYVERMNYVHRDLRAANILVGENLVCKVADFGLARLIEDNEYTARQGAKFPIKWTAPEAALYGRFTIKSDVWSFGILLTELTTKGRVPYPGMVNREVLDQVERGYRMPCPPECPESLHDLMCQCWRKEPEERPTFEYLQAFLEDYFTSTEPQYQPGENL
Sequence of Tyrosine-protein kinase Lck (P06239 whole entry): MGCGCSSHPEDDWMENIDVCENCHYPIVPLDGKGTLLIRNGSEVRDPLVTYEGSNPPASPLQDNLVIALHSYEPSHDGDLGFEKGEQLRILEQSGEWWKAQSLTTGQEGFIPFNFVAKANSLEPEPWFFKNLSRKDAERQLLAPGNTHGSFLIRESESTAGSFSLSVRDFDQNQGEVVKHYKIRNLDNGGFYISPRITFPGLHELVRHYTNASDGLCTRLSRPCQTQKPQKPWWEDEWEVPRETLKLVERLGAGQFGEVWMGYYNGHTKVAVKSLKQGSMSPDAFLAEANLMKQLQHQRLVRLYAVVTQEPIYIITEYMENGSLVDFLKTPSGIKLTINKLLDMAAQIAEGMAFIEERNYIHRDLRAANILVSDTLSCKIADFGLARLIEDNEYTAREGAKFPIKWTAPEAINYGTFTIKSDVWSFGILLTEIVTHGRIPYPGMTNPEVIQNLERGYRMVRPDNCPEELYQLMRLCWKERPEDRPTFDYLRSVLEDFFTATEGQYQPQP

| Structure (SMILES) | IC50 [1] [nM] | IC50 [2] [nM] | IC50 [3] [nM] | IC50 [4] [nM] | IC50 [5] [nM] | IC50 [6] [nM] |
| --- | --- | --- | --- | --- | --- | --- |
| CNS(=O)(=O)c1ccc2c(c1)/C(=C/c1[nH]c3c(c1CCC(=O)N1CCN(C)CC1)CCCC3)C(=O)N2 | 300 |  |  |  |  |  |
| CCOC(=O)CN1CCN(CCCc2c(/C=C3\C(=O)Nc4ccc(S(=O)(=O)NC)cc43)[nH]c3c2CCCC3)CC1 | 70 | 500 | 80 | 600 | 500 | > 20000 |
| CNS(=O)(=O)c1ccc2c(c1)/C(=C/c1[nH]c3c(c1CCCN1CCN(C(=O)CO)CC1)CCCC3)C(=O)N2 | 400 |  |  |  |  |  |
| CN(C)CCCc1c(/C=C2\C(=O)Nc3ccc(C(=O)O)cc32)[nH]c2c1CCCC2 | 700 |  |  |  |  |  |
| CN(C)CCCc1c(/C=C2\C(=O)Nc3ccc(-c4ccccc4)cc32)[nH]c2c1CCCC2 | 2300 |  |  |  |  |  |
| CNS(=O)(=O)c1ccc2c(c1)/C(=C/c1[nH]c3c(c1CCCN1CCN(CC(=O)O)CC1)CCCC3)C(=O)N2 | 20 | 400 | 200 | 100 | 400 | 8000 |
| CNS(=O)(=O)c1ccc2c(c1)/C(=C/c1[nH]c3c(c1CCCN1CCN(C(C)=O)CC1)CCCC3)C(=O)N2 | 300 |  |  |  |  |  |
| CCS(=O)(=O)Cc1ccc2c(c1)/C(=C/c1[nH]c3c(c1CCCN(C)C)CCCC3)C(=O)N2 | 10000 |  |  |  |  |  |
| COc1ccc2c(c1)/C(=C/c1[nH]c3c(c1CCCN(C)C)CCCC3)C(=O)N2 | 1000 |  |  |  |  |  |
| CNS(=O)(=O)c1ccc2c(c1)/C(=C/c1[nH]c3c(c1CCCN1CCN(C)CC1)CCCC3)C(=O)N2 | 70 | 300 | 1200 | 700 | 800 | 10000 |
| CCS(=O)(=O)c1ccc2c(c1)/C(=C/c1[nH]c3c(c1CCC(=O)O)CCCC3)C(=O)N2 | 400 |  |  |  |  |  |
| CCC(=O)N1CCN(CCCc2c(/C=C3\C(=O)Nc4ccc(S(=O)(=O)CC)cc43)[nH]c3c2CCCC3)CC1 | 800 |  |  |  |  |  |
| CCS(=O)(=O)c1ccc2c(c1)/C(=C/c1[nH]c3c(c1CCC(=O)N1CCN(C)CC1)CCCC3)C(=O)N2 | 500 |  |  |  |  |  |
| CNS(=O)(=O)c1ccc2c(c1)/C(=C/c1[nH]c3c(c1CCCN1CCOCC1)CCCC3)C(=O)N2 | 60 | 2300 | 1700 |  |  | 18000 |
| CCS(=O)(=O)c1ccc2c(c1)/C(=C/c1[nH]c3c(c1CCCN1CCC(O)CC1)CCCC3)C(=O)N2 | 70 |  |  | 700 | 600 | 2300 |
| CC(C)NS(=O)(=O)c1ccc2c(c1)/C(=C/c1[nH]c3c(c1CCCN(C)C)CCCC3)C(=O)N2 | 230 |  |  |  |  |  |
| CNS(=O)(=O)c1ccc2c(c1)/C(=C/c1[nH]c3ccccc3c1CCCN(C)C)C(=O)N2 | 200 |  |  |  |  |  |
| CN(C)CCCc1c(/C=C2\C(=O)Nc3ccc(S(=O)(=O)N(C)C)cc32)[nH]c2c1CCCC2 | 2600 |  |  |  |  |  |
| CCS(=O)(=O)c1ccc2c(c1)/C(=C/c1[nH]c3c(c1CCCN1CCN(CC(=O)O)CC1)CCCC3)C(=O)N2 | 70 | 800 | 400 | 400 | 400 | 13000 |
| CNS(=O)(=O)c1ccc2c(c1)/C(=C/c1[nH]c3c(c1CN1CCOCC1)CCCC3)C(=O)N2 | 10 | 60 | 200 | 80 | 400 |  |
| CCS(=O)(=O)c1ccc2c(c1)/C(=C/c1[nH]c3c(c1CCC(N)=O)CCCC3)C(=O)N2 | 40 | 300 | 80 |  | 200 | 5100 |
| CN(C)CCCc1c(/C=C2\C(=O)Nc3ccc(F)cc32)[nH]c2c1CCCC2 | 500 |  |  |  |  |  |
| CC(C)S(=O)(=O)c1ccc2c(c1)/C(=C/c1[nH]c3c(c1CCCN(C)C)CCCC3)C(=O)N2 | 230 |  |  |  |  |  |

| Structure (SMILES) | IC50 [1] [nM] | IC50 [2] [nM] | IC50 [3] [nM] | IC50 [4] [nM] | IC50 [5] [nM] | IC50 [6] [nM] |
| --- | --- | --- | --- | --- | --- | --- |
| CN(C)CCCc1c(/C=C2\C(=O)Nc3ccc(S(=O)(=O)NCc4ccc(F)cc4)cc32)[nH]c2c1CCCC2 | 1200 |  |  |  |  |  |
| CNS(=O)(=O)c1ccc2c(c1)/C(=C/c1cc3c([nH]1)CCCC3)C(=O)N2 | 2100 |  |  |  |  |  |
| CN(C)CCCc1c(/C=C2\C(=O)Nc3ccccc32)[nH]c2c1CCCC2 | 3300 |  |  |  |  |  |
| CNS(=O)(=O)c1ccc2c(c1)/C(=C/c1[nH]c3c(c1CCCN(C)C)CCCC3)C(=O)N2 | 100 | 1100 | 700 | 1600 | 60 | 3300 |
| CCS(=O)(=O)c1ccc2c(c1)/C(=C/c1[nH]c3c(c1CCCN1CCN(C)CC1)CCCC3)C(=O)N2 | 210 | 2600 |  | 600 | 1200 | 11000 |
| CN(C)CCCc1c(/C=C2\C(=O)Nc3ccc(S(=O)(=O)NCCO)cc32)[nH]c2c1CCCC2 | 240 |  |  |  |  |  |
| CNS(=O)(=O)c1ccc2c(c1)/C(=C/c1[nH]c3c(c1CCCN1CCNCC1)CCCC3)C(=O)N2 | 200 |  |  |  |  |  |
| CNS(=O)(=O)c1ccc2c(c1)/C(=C/c1[nH]c3c(c1CCCN1CCC(O)CC1)CCCC3)C(=O)N2 | 50 | 7100 | 3400 | 300 | 200 | 4700 |
| CCS(=O)(=O)c1ccc2c(c1)/C(=C/c1[nH]c3c(c1CN1CCOCC1)CCCC3)C(=O)N2 | 70 | 100 | 400 | 800 | 1400 |  |
| CNS(=O)(=O)c1ccc2c(c1)/C(=C/c1[nH]c3c(c1CCCN1CCN(CCO)CC1)CCCC3)C(=O)N2 | 30 | 400 | 600 | 400 | 100 | 5600 |
| CN(C)CCCc1c(/C=C2\C(=O)Nc3ccc(S(N)(=O)=O)cc32)[nH]c2c1CCCC2 | 600 |  |  |  |  |  |
| CCS(=O)(=O)c1ccc2c(c1)/C(=C/c1[nH]c3c(c1CCCN1CCN(C(=O)CO)CC1)CCCC3)C(=O)N2 | 220 |  |  |  |  |  |
| CN(C)CCCc1c(/C=C2\C(=O)Nc3ccc(S(=O)(=O)Nc4ccccc4Cl)cc32)[nH]c2c1CCCC2 | 300 |  |  |  |  |  |
| CNS(=O)(=O)c1ccc2c(c1)/C(=C/c1[nH]c3c(c1CCC(N)=O)CCCC3)C(=O)N2 | 30 | 500 | 70 | 100 | 50 | 6600 |
| CNS(=O)(=O)c1ccc2c(c1)/C(=C/c1[nH]c(C)c(C)c1CCCN(C)C)C(=O)N2 | 1000 |  |  |  |  |  |
| CCS(=O)(=O)c1ccc2c(c1)/C(=C/c1[nH]c3c(c1CCCN1CCN(CCO)CC1)CCCC3)C(=O)N2 | 70 | 400 | 1100 | 500 | 400 | 9000 |
| CCOC(=O)N1CCN(CCCc2c(/C=C3\C(=O)Nc4ccc(S(=O)(=O)NC)cc43)[nH]c3c2CCCC3)CC1 | 300 |  |  |  |  |  |
| CCS(=O)(=O)c1ccc2c(c1)/C(=C/c1[nH]c3c(c1CCCN1CCOCC1)CCCC3)C(=O)N2 | 150 |  |  |  |  |  |
| CCS(=O)(=O)c1ccc2c(c1)/C(=C/c1cc3c([nH]1)CCCC3)C(=O)N2 | 700 |  |  |  |  |  |
| CCS(=O)(=O)c1ccc2c(c1)/C(=C/c1[nH]c3c(c1CCCN(C)C)CCCC3)C(=O)N2 | 60 | 2700 | 400 | 200 | 300 | 2500 |
| CN(C)CCCc1c(/C=C2\C(=O)Nc3ccc(S(C)(=O)=O)cc32)[nH]c2c1CCCC2 | 300 |  |  |  |  |  |
| CCS(=O)(=O)c1ccc2c(c1)/C(=C/c1[nH]c3c(c1CCCN1CCN(C(C)=O)CC1)CCCC3)C(=O)N2 | 400 |  |  |  |  |  |
